These results are taken from ChEMBL document CHEMBL4118110, “The identification of inhibitory compounds of Rickettsia prowazekii methionine aminopeptidase for antibacterial applications” (Bioorg Med Chem Lett, 2018).

Each structure is given as a SMILES string.

This test can be described thus: Inhibition of Rickettsia prowazekii N-terminal His6-tagged methionine aminopeptidase 1 expressed in Escherichia coli DLB3 Rosetta cells at 10 uM using Met-AMC as substrate preincubated for 1 hr followed by 30 mins incubation after substrate addition measured after 90 mins in presence of MnCl2 by fluorescence assay relative to control. In short, it runs like this: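 Recombinant R. prowazekii MetAP with Mn(II) as the metal cofactor. Met-AMC substrate; release of free AMC is followed by fluorescence (excitation 360 nm, emission 460 nm). Activity is the slope of fluorescence versus time, compared with an uninhibited control.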
As for `O=C(CSc1nnc(-c2ccco2)[nH]1)N1CCCCC1`, the inhibition fell in the range of 1 to 48%.
For `COc1cccc(-c2nnc(-c3ccccc3N)[nH]2)c1` the value was 1 to 19%; for `CC(C)N(C(=O)CSc1nnc(N)[nH]1)c1ccccc1`, 24 to 64%; for `Cc1cc(C(=O)O)n[nH]1`, 34 to 42%.
For `CCCOC(=O)CSc1nnc(N)[nH]1` the value was 15 to 36%; for `NNC(=O)c1ccc(-c2ccc(Cl)cc2)o1`, 10 to 41%; for `COC(=O)c1ccc(CSc2nc[nH]n2)o1`, 30 to 59%.
On to `O=C(O)c1ccc(COc2ccc3ccc(=O)oc3c2)o1`, for which the inhibition was 14 to 21%.
In the case of `CCOC(=O)CSc1nnc(CC)[nH]1`, the inhibition lay within 6 to 22%.
For `CC(C)OC(=O)c1ccc(CSc2nnc(N)[nH]2)cc1` the value was 59 to 66%; for `Cc1cccc(CSc2nnc(N)[nH]2)c1`, 27 to 46%.
To `O=C(CSc1nnc(-c2ccco2)[nH]1)N1CCOCC1` belongs 24 to 40%.
In the case of `CCn1cnc2sc(C(=O)O)c(C)c2c1=O`, the inhibition was in the range of 7 to 47%.
To `CN(C)C(=O)CSc1n[nH]c(-c2ccco2)n1` belongs 1 to 3%; to `O=C(O)C1Cc2c([nH]c3ccccc23)CN1` (stereo not drawn), 17 to 19%.
To `COc1ccc(C(=O)CSc2n[nH]c(N)n2)cc1` belongs 32 to 58%; to `COc1cccc(-c2cc(C(=O)O)no2)c1`, 31 to 35%; to `O=C(O)c1cc(C2CC2)on1`, 28 to 30%.
Regarding `O=c1c2ccc(-c3ccccn3)nc2[nH]n1-c1ccccc1`, the inhibition was in the range of 1 to 55%.
As for `Nc1nnc(SCC(=O)Nc2ccc(Cl)cc2)[nH]1`, the inhibition was in the range of 19 to 38%.
Consider `CCc1nnc(SCC(=O)OC)[nH]1`, for which the inhibition lay in the range of 6 to 25%.
To `O=C(O)c1ccc(Sc2ccc(Br)cc2)o1` belongs 1 to 48%; to `COc1ccc(C(=O)CSc2nnc(C)[nH]2)cc1C`, 16 to 56%.
As to `N#Cc1cccc(NCc2ccc(O)c3ncccc23)c1`, the inhibition was 1 to 5%.
`CC(C)OC(=O)CSc1nnc(N)[nH]1`: the inhibition fell in the range of 23 to 38%.
Consider `Nc1n[nH]c(SCCN2C(=O)c3ccccc3C2=O)n1`, for which the inhibition lay in the range of 45 to 50%.
For `NCc1nnc(-c2ccccc2)o1` the value was 12 to 13%; for `Cc1cc(O)c2c(c1Cl)C(=O)C=CC2=O`, 31 to 66%; for `CCn1nc(C(=O)O)c2ccccc2c1=O`, 19 to 26%.
For `Sc1n[nH]c(-c2csc3c2CCCC3)n1` the value was 45 to 49%; for `Cc1ccc(S(=O)(=O)Cc2ccc(C(=O)O)o2)cc1`, 12 to 25%; for `CC(=O)c1c(C(=O)O)nn(-c2ccc(Cl)cc2)c1C`, 17 to 20%.
As to `O=C(CSc1nnc(-c2ccco2)[nH]1)c1ccccc1`, the inhibition lay in the range of 17 to 22%.
To `CCc1nnc(SCC(=O)c2ccc(F)cc2)[nH]1` belongs 2 to 13%; to `Cc1c(Cl)cccc1NC(=O)CSc1nnc[nH]1`, 22 to 62%; to `Cc1ccc(-c2noc(-c3ccccc3N)n2)cc1`, 2 to 52%.
For `Nc1nnc(SCCCc2ccccc2)[nH]1` the value was 18 to 37%; for `O=C(CSc1nnc[nH]1)Nc1ccccc1`, 2 to 60%.
To `COC(=O)CSc1n[nH]c(-c2ccncc2)n1` belongs 1 to 39%; to `Cc1nnc(CN)o1`, 13 to 32%.
`Cc1cccn2c(=O)c3cc(C(=O)O)sc3nc12`: the inhibition fell in the range of 31 to 36%.
For `O=C(O)c1cc(-c2cccnc2)on1`, the inhibition is 29 to 33%.
On to `Nc1nnc(SCCOc2ccc(Cl)cc2)[nH]1`, for which the inhibition was in the range of 31 to 32%.
For `O=C(CSc1nnc[nH]1)c1cccc2ccccc12` the value was 1 to 39%.
For `Cc1cc(C)cc(OCCSc2nnc(N)[nH]2)c1` the value was 38 to 39%; for `Cc1cc(C(=O)O)nn1-c1cccc(Cl)c1`, 1 to 22%; for `O=C(Nc1ccccc1)C(=O)Nc1ccccc1`, 2 to 39%.
Take `O=C(O)c1cscn1`: the inhibition was in the range of 35 to 41%.
On to `O=C(O)C(Sc1nnc[nH]1)c1ccccc1` (stereo not drawn), for which the inhibition was 3 to 41%.
For `O=C(O)c1cc([N+](=O)[O-])c(Cl)s1` the value was 7 to 63%; for `Cc1n[nH]c(SCC(=O)NCCc2ccccc2)n1`, 1 to 18%.
To `Cc1nnc(C(N)c2ccccc2)o1` (stereo not drawn) belongs 5 to 8%; to `C=C(C)Cn1cnc2sc(C(=O)O)c(C)c2c1=O`, 8 to 33%.
For `c1ccc(-c2nc3ccccc3o2)nc1` the value was 1 to 46%; for `Nc1cccc(-c2cnc(-c3ccccn3)s2)c1`, 30 to 36%; for `COc1ccccc1-c1cc(C(=O)O)no1`, 33 to 48%.
As to `C1CCc2nnc(-c3nnc4n3CCCCC4)n2CC1`, the inhibition lay within 1 to 60%.
To `O=C(O)c1ccc(S(=O)(=O)N2CCOCC2)o1` belongs 8 to 67%; to `Cc1nnc(SCC(=O)c2ccc(C(C)C)cc2)[nH]1`, 1 to 41%.
As for `Cc1ccc(S(=O)(=O)c2ccc(C(=O)O)s2)cc1`, the inhibition was 10 to 67%.
To `COc1ccccc1NC(=O)CSc1nc[nH]n1` belongs 19 to 52%; to `O=C1C(Cl)=C(N2CCCCC2)C(=O)c2ccccc21`, 12 to 46%; to `Nc1nnc(SCC(=O)OC2CCCCC2)[nH]1`, 60 to 68%.
For `COC(=O)c1ccc(CSc2nnc(N)[nH]2)cc1` the value was 36 to 46%.
For `Cc1nc(C(=O)O)c(-c2ccccc2F)s1` the value was 26 to 31%; for `CCc1ccc(OCCCSc2nnc(N)[nH]2)cc1`, 25 to 31%.
Consider `CCCN1CC(=O)C(c2nc3ccccc3[nH]2)=C1N`, for which the inhibition lay within 1 to 31%.
To `S=c1nc(-c2ccccn2)cc[nH]1` belongs 32 to 75%.
For `O=C1CCC(c2ccccc2O)=NN1` the value was 51 to 54%.
To `Oc1ccc(Br)cc1-c1nnco1` belongs 1 to 14%.
Consider `Cc1ccc(CSc2nnc(N)[nH]2)cc1`, for which the inhibition was 36%.
Regarding `CCc1nnc(SCC(=O)c2ccccc2)[nH]1`, the inhibition lay in the range of 1 to 40%.
For `COCCn1cnc2sc(C(=O)O)c(C)c2c1=O` the value was 20 to 24%.
For `CCCCCCSc1nnc(N)[nH]1` the value was 1 to 3%.
As for `Cc1nc(-c2ccccn2)sc1C(=O)N1CCCCC1`, the inhibition is 15 to 20%.
Consider `CC(=O)c1c(Nc2ccc(F)cc2)oc(C)cc1=O`, for which the inhibition was in the range of 23 to 58%.
On to `CC(C)(C)C1CCc2n[nH]c(C(=O)O)c2C1` (stereo not drawn), for which the inhibition was 1 to 41%.
To `C=CCn1cnc2sc(C(=O)O)c(C)c2c1=O` belongs 8 to 20%; to `O=C(O)CC(Sc1nnc[nH]1)c1ccc(Cl)cc1` (stereo not drawn), 54 to 55%; to `CC(=O)c1c(O)nc2ccccn12`, 16 to 43%.
For `Cc1c(C(=O)O)sc2nc3n(c(=O)c12)CCC3` the value was 34 to 50%; for `COCc1nc(=O)c2c(C)c(C(=O)O)sc2[nH]1`, 2 to 48%.
To `c1ccc(-c2nn[nH]n2)nc1` belongs 44 to 56%.
With `Cc1n[nH]c(O)c1C1=NCCCCC1`, the inhibition fell in the range of 4 to 65%.
For the molecule `COc1ccccc1OCc1ccc(C(=O)O)o1`, the inhibition is 6 to 17%.
In the case of `Nc1n[nH]c(SCCOc2ccccc2)n1`, the inhibition was in the range of 28 to 29%.
`COC(=O)CSc1nnc(-c2ccco2)[nH]1`: the inhibition was 13 to 27%.
For `Nc1nnc(SCC(=O)OCc2ccccc2)[nH]1` the value was 20 to 34%; for `Cc1c(C(=O)O)sc2ncn(C(C)C)c(=O)c12`, 5 to 19%.
For `c1ccn2c(C3CCCN3)nnc2c1` (stereo not drawn) the value was 2 to 51%; for `CCSc1nnc([C@@H]2CCCN2)o1`, 1 to 34%; for `Cc1cccc(OCc2ccc(C(=O)O)o2)c1`, 1 to 33%.
`Cc1c(C(=O)O)sc2nc(C)n(C)c(=O)c12`: the inhibition is 22 to 34%.
With `Cc1nc2sc(C(=O)O)c(C)c2c(=O)[nH]1`, the inhibition was 11 to 18%.
To `C1=C(c2ccccc2)Nc2ncnn2C1c1ccco1` (stereo not drawn) belongs 23 to 32%.
As for `Cc1c(C(=O)O)sc2[nH]c(=S)[nH]c(=O)c12`, the inhibition lay within 45 to 46%.
Consider `CCc1nnc(SCC(=O)c2ccc(OC)cc2)[nH]1`, for which the inhibition lay within 1 to 22%.
For `Cc1cccc(-c2nnc(C(C)N)o2)c1` (stereo not drawn) the value was 1 to 43%; for `Cc1ccc(-n2nnc(C(=O)O)c2C2CC2)cc1`, 1 to 44%; for `COc1ccc(N2C(=O)CCC2=O)cc1S(=O)(=O)Nc1cccc2cccnc12`, 14 to 36%.
In the case of `CCOC(=O)CSc1n[nH]c(-c2ccco2)n1`, the inhibition fell in the range of 1 to 51%.
As to `CC(C)CCNC(=O)c1ccc2[nH]c(=O)c(=O)[nH]c2c1`, the inhibition lay within 49 to 54%.
For `CCc1nnc(SCC(=O)c2ccc(Cl)cc2)[nH]1` the value was 9 to 23%; for `O=C(O)c1ccc(S(=O)(=O)Cl)s1`, 2 to 36%.
With `Cc1nc2ccccc2n1Cc1ccc(C(=O)O)o1`, the inhibition was 10 to 21%.
For `CC(C)N1CC(=O)C(c2nc3ccccc3[nH]2)=C1N`, the inhibition is 25 to 26%.
On to `Nc1n[nH]c(SCc2ccc(Br)cc2)n1`, for which the inhibition is 28 to 36%.
Turning to `Cc1cc(C)n(-c2ccc(Cl)c(C(=O)O)n2)n1`, the inhibition was in the range of 15 to 77%.
To `Cc1nnc(SCC(=O)N2CCCc3ccccc32)[nH]1` belongs 43 to 44%.
In the case of `Cc1nnc(SCC(=O)c2cccc3ccccc23)[nH]1`, the inhibition lay within 38 to 67%.
Consider `O=C(O)c1ccc(S(=O)(=O)c2ccccc2)o1`, for which the inhibition is 18 to 49%.
As for `Nc1nnc(SCC(=O)OCCCc2ccccc2)[nH]1`, the inhibition was 44 to 62%.
For `CN(C)C(=O)CSc1nnc(-c2ccncc2)[nH]1` the value was 21 to 44%.
To `COc1ccc(OCc2ccc(C(=O)O)o2)cc1` belongs 1 to 37%; to `O=C(O)c1cc(=O)c2ccccc2[nH]1`, 7 to 59%; to `Nc1cc(-c2ccccn2)n[nH]1`, 1 to 45%.
For `CC(=O)Nc1ccc(C(=O)CSc2nnc(C)[nH]2)cc1` the value was 1 to 39%; for `NC(=O)c1ccccc1N`, 1 to 33%.
